# Test results: ChEMBL document CHEMBL1122044, “Antiinflammatory agents. 2. Syntheses and antiinflammatory activity of substituted 2-aminophenylacetic acid derivatives” (J Med Chem, 1982)
# Columns and labels:
# [1] = target: T1, Cyclooxygenase (Bos taurus, UniProt O62664+O62698); assay: Evaluated for the inhibition of Prostaglandin synthetase obtained from bovine seminal vesicles at the dose of 20 mg/kg (p.o.); design: dose 20 mg/kg, route oral
# T1 sequence (O62664 whole entry): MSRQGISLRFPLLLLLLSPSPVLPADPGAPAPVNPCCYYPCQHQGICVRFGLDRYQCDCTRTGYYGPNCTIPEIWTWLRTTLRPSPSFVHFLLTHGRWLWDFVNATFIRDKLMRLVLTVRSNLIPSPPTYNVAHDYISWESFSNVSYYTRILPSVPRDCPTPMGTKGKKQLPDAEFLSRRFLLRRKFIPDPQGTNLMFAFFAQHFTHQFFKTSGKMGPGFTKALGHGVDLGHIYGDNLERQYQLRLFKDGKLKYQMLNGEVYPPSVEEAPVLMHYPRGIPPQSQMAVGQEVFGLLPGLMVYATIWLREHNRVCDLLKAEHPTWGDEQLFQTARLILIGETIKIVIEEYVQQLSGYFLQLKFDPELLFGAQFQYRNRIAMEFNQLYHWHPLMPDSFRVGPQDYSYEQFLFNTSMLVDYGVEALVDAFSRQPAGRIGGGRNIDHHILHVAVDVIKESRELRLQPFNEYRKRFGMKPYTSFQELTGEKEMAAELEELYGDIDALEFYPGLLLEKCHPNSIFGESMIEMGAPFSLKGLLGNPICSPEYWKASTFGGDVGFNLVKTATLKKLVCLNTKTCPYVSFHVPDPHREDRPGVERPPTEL
# T1 sequence (O62698 whole entry): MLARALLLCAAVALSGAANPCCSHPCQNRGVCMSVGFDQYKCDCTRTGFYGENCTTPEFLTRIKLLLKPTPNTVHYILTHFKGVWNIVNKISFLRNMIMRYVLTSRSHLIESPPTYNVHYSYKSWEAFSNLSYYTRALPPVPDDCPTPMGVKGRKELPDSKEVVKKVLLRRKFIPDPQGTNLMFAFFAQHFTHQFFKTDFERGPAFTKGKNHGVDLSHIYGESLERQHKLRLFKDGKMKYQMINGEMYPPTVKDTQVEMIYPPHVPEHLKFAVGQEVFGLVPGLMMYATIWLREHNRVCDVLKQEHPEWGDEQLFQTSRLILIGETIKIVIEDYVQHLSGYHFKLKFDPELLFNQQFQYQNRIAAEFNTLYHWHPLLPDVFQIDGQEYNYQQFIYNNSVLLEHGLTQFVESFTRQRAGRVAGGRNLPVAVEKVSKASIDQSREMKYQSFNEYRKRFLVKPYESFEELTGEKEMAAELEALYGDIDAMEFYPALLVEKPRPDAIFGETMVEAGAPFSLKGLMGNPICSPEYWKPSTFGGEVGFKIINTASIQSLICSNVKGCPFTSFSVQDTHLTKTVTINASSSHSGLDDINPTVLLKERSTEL
# How it was run: (§1)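 Cyclooxygenase-containing enzyme was a lyophilized 600g supernatant of bovine seminal vesicle homogenate in 0.05 M phosphate, pH 7.8. The assay used 0.1 M phosphate pH 7.8 with epinephrine and enzyme, and drug stocks of 3×10^-1 to 3×10^-6 M. After 3 min at 30 °C, arachidonic acid was added. Activity was taken as substrate minus basal O2-uptake rate, run in triplicate, and IC50 came from regression on log concentration.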
# [2] = test system: Rattus norvegicus; assay: Percent change of the antiinflammatory activity in the 5-h Evans Blue-Carrageenan induced pleural effusion assay at the dose of 4.0 mg/kg (p.o.); format: functional; conditions: route oral
# How it was run: (§2)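 Six fasted male rats per group received compound orally by gavage (10 mL/kg) in vehicle containing 0.5% Tween 80. Pleural effusion was induced by intrapleural injection of 5 mL 0.075% Evans blue–0.5% carrageenan type 7 and measured after 5 h. Results are given as percent change in pleural fluid volume versus a concurrent control group, with indomethacin 4.0 mg/kg as standard.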
# [3] = test system: Rattus norvegicus; assay: Percent change of the antiinflammatory activity in the 5-h Evans Blue-Carrageenan induced pleural effusion assay at the dose of 20 mg/kg (p.o.); format: functional; conditions: route oral; how it was run: as §2
# [4] = test system: Rattus norvegicus; assay: Evaluated for the antiinflammatory activity in the 5-h Evans Blue-Carrageenan induced pleural effusion assay at the dose of 20 mg/kg (p.o.); format: functional; conditions: route oral; how it was run: as §2
# [5] = test system: Rattus norvegicus; assay: Evaluated for the antiinflammatory activity in the 5-h Evans Blue-Carrageenan induced pleural effusion assay at the dose of 4.0 mg/kg (p.o.); format: functional; conditions: route oral; how it was run: as §2
# [6] = target: T1, Cyclooxygenase; assay: Evaluated for the inhibition of Prostaglandin synthetase obtained from bovine seminal vesicles at the dose of 100 mg/kg (p.o.); design: dose 100 mg/kg, route oral; how it was run: as §1
# [7] = test system: Rattus norvegicus; assay: Percent change of the antiinflammatory activity in the 5-h Evans Blue-Carrageenan induced pleural effusion assay at the dose of 100 mg/kg (p.o.); format: functional; conditions: route oral; how it was run: as §2
# [8] = test system: Rattus norvegicus; assay: Evaluated for the antiinflammatory activity in the 5-h Evans Blue-Carrageenan induced pleural effusion assay at the dose of 100 mg/kg (p.o.); format: functional; conditions: route oral; how it was run: as §2
# [9] = target: T1, Cyclooxygenase; assay: Evaluated for the inhibition of Prostaglandin synthetase obtained from bovine seminal vesicles at the dose of 4 mg/kg p.o.; design: dose 4 mg/kg, route oral; how it was run: as §1
# [10] = test system: Rattus norvegicus; assay: Persent change of the antiinflammatory activity in the 5-h Evans Blue-Carrageenan induced pleural effusion assay at the dose of 4.0 mg/kg (p.o.); format: functional; conditions: route oral; how it was run: as §2
# [11] = test system: Rattus norvegicus; assay: Percent activity in the 5-h Evans Blue-Carrageenan induced pleural effusion assay at the dose of 100 mg/kg (p.o.); format: functional; conditions: route oral; how it was run: as §2
# [12] = test system: Rattus norvegicus; assay: Percent activity in the 5-h Evans Blue-Carrageenan induced pleural effusion assay at the dose of 20 mg/kg (p.o.); format: functional; conditions: route oral; how it was run: as §2
# [13] = test system: Rattus norvegicus; assay: Persent change of the antiinflammatory activity in the 5-h Evans Blue-Carrageenan induced pleural effusion assay at the dose of 20 mg/kg (p.o.); format: functional; conditions: route oral; how it was run: as §2
# [14] = target: T1, Cyclooxygenase; assay: Evaluated for the inhibition of prostaglandin synthetase obtained from bovine seminal vesicles at the dose of 4.0 mg/kg (p.o.); design: dose 4 mg/kg, route oral
# [15] = test system: Rattus norvegicus; assay: Percent change of the antiinflammatory activity in the 5-h Evans Blue-Carrageenan induced pleural effusion assay at the dose of 0.8 mg/kg (p.o.); format: functional; conditions: route oral; how it was run: as §2
# [16] = test system: Rattus norvegicus; assay: Percent activity in the 5-h Evans Blue-Carrageenan induced pleural effusion assay at the dose of 0.16 mg/kg (p.o.); format: functional; conditions: route oral; how it was run: as §2
# [17] = test system: Rattus norvegicus; assay: Evaluated for the antiinflammatory activity in the 5-h Evans Blue-Carrageenan induced pleural effusion assay at the dose of 0.16 mg/kg (p.o.); format: functional; conditions: route oral; how it was run: as §2
# [18] = test system: Rattus norvegicus; assay: Evaluated for the antiinflammatory activity in the 5-h Evans Blue-Carrageenan induced pleural effusion assay at the dose of 0.8 mg/kg (p.o.); format: functional; conditions: route oral; how it was run: as §2
# [19] = test system: Rattus norvegicus; assay: Percent activity in the 5-h Evans Blue-Carrageenan induced pleural effusion assay at the dose of 4.0 mg/kg (p.o.); format: functional; conditions: route oral; how it was run: as §2
# [20] = test system: Rattus norvegicus; assay: Persent change of the antiinflammatory activity in the 5-h Evans Blue-Carrageenan induced pleural effusion assay at the dose of 0.16 mg/kg (p.o.); format: functional; conditions: route oral; how it was run: as §2
# [21] = test system: Rattus norvegicus; assay: Persent change of the antiinflammatory activity in the 5-h Evans Blue-Carrageenan induced pleural effusion assay at the dose of 0.8 mg/kg (p.o.); format: functional; conditions: route oral; how it was run: as §2
SMILES,IC50 [1],Change [2],Change [3],Pleural fluid [4],Pleural fluid [5],Change [10],also measured
CC(C(=O)[O-])c1ccc(-c2ccccc2)cc1.[Na+] (centres undefined),12 µM,-42%,-52%,2.9 mL,3.4 mL,,
O=C([O-])Cc1cccc(C(=O)c2ccccc2)c1Cl.[Na+],,,,,,,IC50 [6]: > 100 µM; Change [7]: -8%; Pleural fluid [8]: 5.7 mL
CC(C(=O)[O-])c1cccc(C(=O)c2ccccc2)c1N.[Na+] (centres undefined),,-4%,,,6 mL,,IC50 [6]: 1 µM; Change [7]: -38%; Pleural fluid [8]: 3.4 mL
O=C([O-])Cc1cccc(C(=O)c2ccccc2)c1.[Na+],,,,,5.9 mL,-7%,IC50 [9]: 40 µM
CN(C)c1c(CC(=O)[O-])cccc1C(=O)c1ccccc1.[Na+],,-5%,,5.2 mL,5.9 mL,,IC50 [6]: > 1000 µM; Change [11]: -36%; Change [12]: -16%; Pleural fluid [8]: 3.9 mL
Nc1cc(-c2ccccc2)ccc1CC(=O)[O-].[Na+],170 µM,-9%,-34%,3.9 mL,5.4 mL,,
O=C([O-])Cc1ccc(-c2ccccc2)cc1.[Na+],420 µM,-21%,-35%,3.9 mL,4.7 mL,,
Nc1c(CC(=O)[O-])cccc1Oc1ccccc1.[Na+],420 µM,4%,-7%,5.1 mL,5.7 mL,,
O=C([O-])Cc1cccc(Oc2ccccc2)c1.[Na+],> 1000 µM,,,4.9 mL,5.1 mL,-7%,Change [13]: -11%
Nc1c(CC(=O)[O-])cccc1C(=O)c1ccccc1.[Na+] [AMFENAC SODIUM],,-25%,,,4.5 mL,,IC50 [14]: 0.2 µM; Change [15]: -17%; Change [16]: -15%; Pleural fluid [17]: 5.1 mL; Pleural fluid [18]: 5 mL
CC(C(=O)[O-])c1cccc(Oc2ccccc2)c1.[Na+] (centres undefined) [FENOPROFEN SODIUM],98 µM,,-29%,3.9 mL,5.2 mL,,Change [19]: -6%
COc1ccc2c(c1)c(CC(=O)O)c(C)n2C(=O)c1ccc(Cl)cc1 [INDOMETHACIN],,,,,4 mL,-28%,
CC(C(=O)[O-])c1cccc(C(=O)c2ccccc2)c1.[Na+] (centres undefined) [KETOPROFEN SODIUM],,,,,3.6 mL,-41%,IC50 [9]: 3.4 µM; Change [20]: -4%; Change [21]: -24%; Pleural fluid [17]: 5.8 mL; Pleural fluid [18]: 4.6 mL
